Experimental data published in ChEMBL document CHEMBL2016570, “Synthesis, biological evaluation, and molecular docking studies of 1,3,4-thiadiazol-2-amide derivatives as novel anticancer agents” (Bioorg Med Chem, 2012).
The source made the active and inactive calls. The rule behind the calls is not given here.

Key:
MCF7 = assay: Antiproliferative activity against human MCF7 cells after 48 hrs by MTT assay; format: functional, cell-based; conditions: MCF7, 48 h
In short: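 MCF-7 cells were grown to log phase in RPMI 1640 with 10% FBS, diluted to 2 × 10⁴ cells/mL and seeded, then held 24 h at 37 °C, 5% CO₂. Compounds at pre-set concentrations went into six wells, with staurosporine as positive reference, for 48 h. MTT in PBS (2.5 mg/mL) was added, incubation ran overnight at 37 °C, and OD was read at 570 nm. Triplicate wells per concentration; assay run ≥3 times.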

[1] = biological target: Focal adhesion kinase 1 (Homo sapiens) (UniProt Q05397); assay: Inhibition of FAK in human MCF7 cells at 2 to 8 uM by Western blot analysis; format: cell-based
In short: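 After treatment, cells were PBS-washed and lysed in Tris/NaCl/PMSF/Na₃VO₄/NP-40/glycerol buffer with phosphatase and protease inhibitors, then spun at 12,000g for 5 min. Protein was measured by BCA, resolved on 10% SDS–PAGE and transferred to PVDF. Membranes were blocked in 5% nonfat milk for 2 h at room temperature, probed with primary antibodies overnight at 4 °C, then HRP secondary. Representative of three independent experiments.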

[2] = Inhibition of bovine brain FAK after 20 mins by turbidimetry; design: species or system Bos taurus
B16-F10 = assay: Antiproliferative activity against mouse B16F10 cells after 48 hrs by MTT assay; format: functional, cell-based; conditions: B16-F10, 48 h

Focal adhesion kinase 1 (Homo sapiens), sequence (Q05397 2-1052 limits assumed): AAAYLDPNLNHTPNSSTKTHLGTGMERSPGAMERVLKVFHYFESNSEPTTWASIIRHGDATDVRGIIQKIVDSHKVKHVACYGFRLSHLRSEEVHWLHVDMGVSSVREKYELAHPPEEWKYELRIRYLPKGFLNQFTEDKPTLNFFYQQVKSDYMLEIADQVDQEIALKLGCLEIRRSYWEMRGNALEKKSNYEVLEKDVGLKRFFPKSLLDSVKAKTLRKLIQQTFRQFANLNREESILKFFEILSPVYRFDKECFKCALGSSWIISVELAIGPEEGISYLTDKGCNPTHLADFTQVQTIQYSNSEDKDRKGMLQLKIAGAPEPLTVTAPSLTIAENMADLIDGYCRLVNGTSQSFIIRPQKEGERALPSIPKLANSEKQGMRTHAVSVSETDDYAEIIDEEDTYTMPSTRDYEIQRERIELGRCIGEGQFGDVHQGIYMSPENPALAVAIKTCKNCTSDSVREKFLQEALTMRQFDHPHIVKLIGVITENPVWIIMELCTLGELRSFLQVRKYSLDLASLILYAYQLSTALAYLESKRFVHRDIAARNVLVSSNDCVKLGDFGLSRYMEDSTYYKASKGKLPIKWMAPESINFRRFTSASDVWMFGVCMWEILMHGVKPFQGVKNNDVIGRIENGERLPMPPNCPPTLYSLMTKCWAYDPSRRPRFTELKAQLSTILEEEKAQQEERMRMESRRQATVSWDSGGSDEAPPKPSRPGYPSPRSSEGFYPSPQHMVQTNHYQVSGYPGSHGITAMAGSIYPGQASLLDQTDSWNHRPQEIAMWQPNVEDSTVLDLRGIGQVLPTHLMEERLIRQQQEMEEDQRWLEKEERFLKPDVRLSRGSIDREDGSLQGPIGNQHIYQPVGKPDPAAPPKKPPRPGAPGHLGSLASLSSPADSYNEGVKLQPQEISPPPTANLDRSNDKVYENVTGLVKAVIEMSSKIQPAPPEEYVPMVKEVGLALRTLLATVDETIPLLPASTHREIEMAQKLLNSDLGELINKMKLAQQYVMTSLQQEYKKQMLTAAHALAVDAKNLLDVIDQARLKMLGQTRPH

Row | Structure (SMILES) | IC50 (MCF7) [µM] | inhibition [1] | IC50 [2] [µM] | IC50 (B16-F10) [µM]
1 | O=C(Nc1nnc(-c2ccc(Cl)cc2)s1)c1cc(Cl)ccc1O | 0.45 | Active | 5.32 | 0.31
2 | O=C(Nc1nnc(-c2ccc(F)cc2)s1)c1ccccc1O | 1.21 |  | 7.02 | 1.16
3 | O=C(Nc1nnc(-c2ccc(Cl)cc2)s1)c1cc(Br)ccc1O | 0.67 |  | 5.85 | 0.56
4 | O=C(Nc1nnc(-c2ccc(F)cc2)s1)c1ccccc1 | 5.35 |  | 15.5 | 4.75
5 | O=C(Nc1nnc(-c2ccc(F)cc2)s1)c1cc(Cl)ccc1O | 0.75 |  | 6.13 | 0.68
6 | Cc1ccc(C(=O)Nc2nnc(-c3ccccc3)s2)cc1 | 3.28 |  | 9.84 | 2.76
7 | COc1ccc(-c2nnc(NC(=O)c3ccccc3)s2)cc1 | 1.55 |  | 7.71 | 1.58
8 | Cc1ccc(-c2nnc(NC(=O)c3cccnc3)s2)cc1 | 4.52 |  | 12.4 | 3.88
9 | COc1ccc(C(=O)Nc2nnc(-c3ccccc3)s2)cc1 | 1.83 |  | 7.89 | 1.75
10 | O=C(Nc1nnc(-c2ccc(Cl)cc2)s1)c1ccccc1 | 4.85 |  | 12.7 | 4.06
11 | O=C(Nc1nnc(-c2ccccc2)s1)c1ccc(F)cc1 | 4.85 |  | 14 | 4.36
12 | CN[C@@H]1C[C@H]2O[C@@](C)([C@@H]1OC)n1c3ccccc3c3c4c(c5c6ccccc6n2c5c31)C(=O)NC4 [STAUROSPORINE] | 3.07 |  |  | 
13 | O=C(Nc1nnc(-c2ccccc2)s1)c1ccc(Cl)cc1 | 4.49 |  | 11.9 | 4.65
14 | O=C(Nc1nnc(-c2ccccc2)s1)c1cccnc1 | 8.22 |  | 18.6 | 6.18
15 | O=C(Nc1nnc(-c2ccccc2)s1)c1cc(Br)ccc1O | 1.28 |  | 7.25 | 1.28
16 | O=C(Nc1nnc(-c2ccccc2)s1)c1ccccc1 | 5.87 |  | 16.2 | 5.15
17 | O=C(Nc1nnc(-c2ccccc2)s1)c1cc(Cl)ccc1O | 1.12 |  | 6.89 | 1.14
18 | COc1ccc(-c2nnc(NC(=O)c3cccnc3)s2)cc1 | 2.99 |  | 9.75 | 2.36
19 | O=C(Cc1ccccc1)Nc1nnc(-c2ccc(Cl)cc2)s1 | 6.47 |  | 19.7 | 8.23
20 | COc1ccc(-c2nnc(NC(=O)c3ccccc3O)s2)cc1 | 2.17 |  | 7.47 | 1.39
21 | O=C(Cc1ccccc1)Nc1nnc(-c2ccc(Br)cc2)s1 | 7.52 |  | 21.5 | 9.06
22 | O=C(Nc1nnc(-c2ccc(F)cc2)s1)c1cc(Br)ccc1O | 0.86 |  | 6.41 | 1.02
23 | O=C(Nc1nnc(-c2ccccc2)s1)c1ccccc1O | 2.76 |  | 9.36 | 2.02
24 | Cc1ccc(-c2nnc(NC(=O)c3ccccc3)s2)cc1 | 3.57 |  | 11.7 | 3.52
25 | O=C(Nc1nnc(-c2ccc(Cl)cc2)s1)c1ccccc1O | 1.02 |  | 6.79 | 1.15
26 | Cc1ccc(-c2nnc(NC(=O)c3ccccc3O)s2)cc1 | 2.36 |  | 8.54 | 1.97
